Screening data from PubChem BioAssay.
Rows were chosen to be rich in hits. Some 2.9% of all compounds tested hit in one or more screens of this group.
ADAM10 inh – inhibitors of human ADAM10; O14672; recombinant ADAM10, EDANS/DABCYL FRET peptide cleavage, 3 h; inhibition, % at 7 µM; 370,000 tested, 0.62% active;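 active = inhibition above a per-campaign cutoff equal to the mean of compounds falling between control-based bounds plus 3 SD, cut at about 20% in these data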;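 also: 0% = DMSO wells while the 100% control is not disclosed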
Arr AP2 block – blocks beta-arrestin peptide binding to AP2 adaptin. inhibition, % at 10 µM. 340,000 tested, 0.31% active. FITC-arrestin peptide / GST-AP2 beads, flow cytometry; AP2 beta2 appendage carries R879A mutation;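 active = inhibition above a set limit, near 3 SD of compounds lacking own fluorescence, cut at about 54% in these data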;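 also: plate controls were DMSO wells for no effect and 5 µM unlabelled arrestin peptide for full effect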
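Material – GST-tagged AP2 beta2-adaptin appendage (R879A) on 4 µm glutathione beads · Probe or stimulus – fluorescein-tagged arrestin peptide at 50 nM final · Timing – 12 min plus 1 h, RT · Detection – bead flow cytometry, FITC channel · Read-out basis – inhibition as reduced fluorescein signal on beads, percent · Medium – PBS plus Tween 20 (0.05%) and BSA (0.1%)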
ADAM17 inh – inhibits human ADAM17; P78536; recombinant ADAM17, EDANS/DABCYL FRET peptide cleavage; inhibition, % at 6.95 µM; 370,000 tested, 0.83% active; AID 720648;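 active = inhibition above the mean of compounds lying between control limits plus 3 SD, set per campaign, cut at about 8.5% in these data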;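 also: 0% = DMSO-only wells as the low control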
Target sequence (P78536 215-824 limits assumed): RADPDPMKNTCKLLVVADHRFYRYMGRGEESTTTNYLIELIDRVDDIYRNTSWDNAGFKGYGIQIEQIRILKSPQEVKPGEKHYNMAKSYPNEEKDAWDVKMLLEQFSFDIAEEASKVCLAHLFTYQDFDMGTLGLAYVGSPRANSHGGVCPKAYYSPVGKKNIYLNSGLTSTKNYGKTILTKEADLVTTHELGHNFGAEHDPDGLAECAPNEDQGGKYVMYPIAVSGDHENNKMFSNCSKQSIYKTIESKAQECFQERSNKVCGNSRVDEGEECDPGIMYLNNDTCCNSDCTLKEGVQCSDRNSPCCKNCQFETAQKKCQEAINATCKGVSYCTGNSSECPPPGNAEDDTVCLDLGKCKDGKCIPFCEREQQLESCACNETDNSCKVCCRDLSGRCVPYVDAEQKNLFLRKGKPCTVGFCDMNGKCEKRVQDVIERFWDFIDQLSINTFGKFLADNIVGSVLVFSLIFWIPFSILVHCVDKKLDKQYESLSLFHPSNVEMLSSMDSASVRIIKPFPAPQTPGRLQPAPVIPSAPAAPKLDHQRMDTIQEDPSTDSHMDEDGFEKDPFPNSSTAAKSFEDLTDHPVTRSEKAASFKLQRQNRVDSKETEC
FAS-TE inh – blocks the thioesterase domain of human fatty acid synthase | recombinant FAS-TE, OMFH fluorogenic substrate, fluorescence endpoint | inhibition, % at 15 µM | 360,000 tested, 0.67% active;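 active = compounds whose normalised, plate-corrected inhibition of enzyme fluorescence in the single-dose primary screen is 50% or more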;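 also: 0% = DMSO with enzyme and 100% = substrate without enzyme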
NRP1-CendR mod – modulators of CendR peptide binding to human neuropilin-1; 360,000 tested, 0.85% active; O14786; inhibition, % at 25 µM; FAM-RPARPAR peptide binding to NRP-1, fluorescence polarization; AID 602438;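 active = inhibition or corrected inhibition above about 18%, plus a signal ratio from 0.5 to 1.5, limit read from the data, passing the limit was not always enough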
CaV13 ICDI inh – Primary screen for inhibitors of IQ motif and Ca2+-dependent inactivation inhibitor domain binding in CACNA1D, Förster resonance energy transfer in living cells, … | HEK cells, CFP/YFP FRET ICDI-IQ, plate reader, 10 min; percent FRET-ratio fall versus neutral wells | inhibition, % at 12.3 µM | 340,000 tested, 0.098% active;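 active = mean replicate inhibition of at least 30% and at least 1% of replicates passing that level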;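 also: 0% = median of the neutral control wells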
ADAM10 confirm – human ADAM10 inhibition, confirmation | AID 743208 | 2,100 tested, 1% active | shares compounds with ADAM10 inh | inhibition, % at 6.95 µM | ADAM10 QFRET peptide cleavage, EDANS fluorescence;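 active = inhibition above about 20% chosen separately for each screening run, limit read from the data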;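 also: 0% = DMSO wells and 100% = marimastat wells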
ADAM17 counter – ADAM17 inhibition, counter-screen for ADAM10 exosite hits. shares compounds with ADAM10 inh. 2,100 tested, 0.5% active. ADAM17 QFRET peptide cleavage, EDANS fluorescence. inhibition, % at 6.95 µM;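 active = mean triplicate inhibition above the solvent-only control wells' mean plus 3 SD, cut at about 12% in these data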;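 also: 0% = DMSO wells and 100% = marimastat wells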
The depositor's hits bear a star; · = no result shown.

SMILES	ADAM10 inh	Arr AP2 block	ADAM17 inh	FAS-TE inh	NRP1-CendR mod	CaV13 ICDI inh	ADAM10 confirm	ADAM17 counter
Cc1ccc(N(CC(O)Cn2c3ccccc3c3ccccc32)S(C)(=O)=O)cc1 (centres undefined)	19	4	5	19	-6	-7	·	·
Cc1cc(=O)[nH]c(SCC(=O)Nc2cccc(C)c2C)n1	-3	·	-2	·	·	·	·	·
Cc1ccc(N(C(C)C(=O)Nc2cc(Cl)ccc2Oc2ccccc2)S(C)(=O)=O)cc1 (centres undefined)	22*	-4	8	37	2	-8	7	2
CCCCN(C(=O)c1ccccc1Br)C(c1ccc(OC)cc1)c1nc2ccccc2[nH]1 (centres undefined)	21*	·	7	13	12	-3	3	1
CCCCCCCCN1C(=O)[C@@H](CC(=O)NCCc2ccccc2OC)C[C@@]2(C(=O)OC)C1=C[C@H](COCc1ccccc1)O[C@@H]2C	-4	·	-5	·	·	·	·	·
COc1ccc(-c2cn[nH]c2-c2ccc(OCc3ccccc3F)cc2O)cc1OC	23*	3	8	-14	6	-6	10	4
CN(Cc1ccccc1)C(=O)c1[nH]cnc1C(=O)N[C@@H](Cc1ccccc1)C(=O)OC(C)(C)C	23*	8	8	-2	-1	11	0	1
COc1ccc(C(=O)/C=C/c2ccccc2C(F)(F)F)cc1	20*	-3	6	12	3	-5	2	0
COC(=O)[C@]12C[C@H](CC(=O)NCc3ccccc3)C(=O)N(Cc3ccccc3)C1=C[C@H](C(C)C)O[C@@H]2C1CC1	5	·	5	·	·	-6	·	·
CCn1c(SCC(=O)Nc2cccc(NC(=O)c3ccco3)c2)nnc1-c1cccs1	5	30	-1	-5	18	-5	·	·
CCOC(=O)c1ccc(N2C(=O)c3n[nH]c(-c4ccco4)c3C2c2ccc([N+](=O)[O-])cc2)cc1 (centres undefined)	23*	-11	7	27	1	-2	12	3
COCCCNC(=O)Cn1ccc(NC(=O)OCc2ccccc2)nc1=O	-4	4	-4	-13	8	-10	·	·
COc1ccc(NC(=O)c2oc3ccccc3c2NC(=O)C2CCCO2)cc1OC (centres undefined)	3	7	-1	8	18	-6	·	·
O=C(O)CC(C(=O)O)C(=Cc1ccccc1)c1ccccc1 (centres undefined)	7	·	7	-6	-6	-10	·	·
Cc1ccccc1Cn1cc(S(=O)(=O)CC(=O)Nc2nccs2)c2ccccc21	23*	-2	2	20	-19	-9	4	0
Fc1ccc(-c2n[nH]c(=S)n2N=Cc2ccc(OCc3ccccc3)cc2)cc1	-1	·	3	·	·	·	·	·
O=C(Nc1ccccc1N1CCCC1)c1ccc(Br)o1	-7	29	-1	-3	-15	-7	·	·
Clc1ccccc1CN(Cc1ccccc1)c1ncnc2nc[nH]c12	20*	-1	6	7	10	·	7	3
CCOc1ccc(OCCC(=O)OCC(=O)Nc2cc(S(=O)(=O)N3CCOCC3)ccc2C)cc1	68*	13	-3	-5	-15	-7	0	0
Cc1cc(C)cc(-n2c(SCC(=O)Nc3cccc(S(=O)(=O)NC4=NCCCCC4)c3)nc3ccccc3c2=O)c1	26*	-9	6	48	6	-2	4	1
COc1ccc(Cl)cc1NS(=O)(=O)c1ccc(S(=O)(=O)N2CCCC2)cc1	20*	15	2	37	4	·	1	0
COCCN(CCOC)Cc1cc(=O)oc2cc(C)c(C)cc12	-33	·	-10	-4	-11	-5	·	·
O=S(=O)(c1ccccc1)N1CCN(S(=O)(=O)c2ccc(F)cc2)CC1	4	-2	-5	-4	6	-4	·	·
O=S1(=O)c2c(F)cccc2O[C@@H](COCc2ccccc2)CN1CCc1ccc(F)cc1	21*	-2	9	24	-4	-6	5	1
Cc1cc(C)cc(NC(=O)C(C)N2C(=O)c3ccccc3C2=O)c1 (centres undefined)	-6	-1	0	8	-3	-2	·	·
SMILES	ADAM10 inh	Arr AP2 block	ADAM17 inh	FAS-TE inh	NRP1-CendR mod	CaV13 ICDI inh	ADAM10 confirm	ADAM17 counter
Oc1ccc(F)cc1-c1cc(-c2ccc3c(c2)OCCO3)n[nH]1	23*	-44	7	24	-7	·	7	3
Cc1[nH]c2ccccc2c1C(=O)c1c(N)[nH]c(C(=O)c2ccccc2)c1-c1ccc(Cl)cc1	21*	·	5	·	·	-6	8	2
Cc1ccc(-c2nnn(CC(=O)N(CC(=O)NC3CCCC3)c3ccc(F)c(Cl)c3)n2)o1	9	-1	-4	11	-2	·	·	·
COc1cc(/C=N/NC(=O)c2cc(-c3cccc(OC(C)C)c3)nc3ccccc23)ccc1O	28*	7	7	17	-6	-4	9	4
COc1ccc(CCC[C@@H](CCC(=O)N(c2ccccc2)c2ccccc2)CCc2ccccc2)cc1	-17	·	-7	·	·	·	·	·
CN1C2=N[C@H](c3ccccc3)CC(=O)N2/C(=C\c2ccccc2)C1Cc1ccccc1 (some centres undefined)	-4	·	-4	·	·	·	·	·
C/C(=N/NC(=O)c1ccc(C)s1)c1ccncc1	21*	-13	-115	0	6	-9	0	0
O=C(NCCCN1CCOCC1)c1ccc2c(c1)N(Cc1ccccc1)C(=O)c1ccccc1S2	-2	-19	-3	-1	7	-5	·	·
CCOC1=C2[C@@H](CN(S(=O)(=O)c3ccccc3C)[C@H]2c2ccc(Cl)cc2)[C@H]2C(=O)N(C3CCCCC3)C(=O)[C@H]2C1	-2	·	4	·	13	·	·	·
Fc1ccccc1-c1n[nH]c(=S)n1N=Cc1ccc(OCc2ccccc2)cc1	25*	·	8	·	·	·	6	2
COc1ccc(NC(=O)c2ccc(F)cc2)cc1S(=O)(=O)Nc1cc(C)ccc1Br	23*	5	8	42	0	-3	8	3
CN1C(=O)Cc2cc(S(=O)(=O)Nc3ccc(N4CCOCC4)cc3)ccc21	28*	-1	8	3	-9	-3	-1	0
O=C(Nc1ccc(F)cc1)OC[C@@H]1CSCCS(=O)(=O)N1	-15	·	-4	·	·	-5	·	·
CCOC(=O)c1c(NC(=O)CSc2nnnn2C)sc(C)c1-c1ccc(C)cc1	26*	11	6	31	18	-5	9	3
